We go through four molecules from ChEMBL document CHEMBL4190298, “Stereochemistry of a Second Riolozane and Other Diterpenoids from Jatropha dioica” (J Nat Prod, 2017).

Where only a bound is given, the exact number is not on record here.

Series [1] relates to Human alphaherpesvirus 1. The series can be described thus: Antiviral activity against HSV-1 infected in African green monkey Vero cells assessed as inhibition of virus plaque formation. The series is classed as functional, organism-based. Particulars: Human alphaherpesvirus 1, Vero. An outline of the steps: (§1)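 Vero cells (ATCC CRL-1586) were grown in advanced DMEM with 2% FBS at 37 °C and 5% CO2. Wells of 5×10^5 cells were infected with 100 PFU HSV-1 or HSV-2 for 1 h at 37 °C. The supernatant was then replaced with medium containing 1% DMSO, 0.32% IgG and compound at 80, 160 or 320 μM. After 72 h, cells were MeOH-fixed and Giemsa-stained. Mock and acyclovir controls; triplicate.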

Series [2] deals with Human alphaherpesvirus 2. The experiment in a line: Antiviral activity against HSV-2 infected in African green monkey Vero cells assessed as inhibition of virus plaque formation. The series is classed as functional, organism-based. Conditions: Human alphaherpesvirus 2, Vero. Put shortly:
as §1

A short description of series [3]: Selectivity index, ratio of CC50 for African green monkey Vero cells to IC50 for HSV-1 infected in African green monkey Vero cells. Type of series: toxicity. Particulars: HSV-1 infected Vero cells, read-out: Ratio CC50/IC50.
Series [4] in a line: Selectivity index, ratio of CC50 for African green monkey Vero cells to IC50 for HSV-2 infected in African green monkey Vero cells. The series is classed as toxicity. Conditions: HSV-2 infected Vero cells, read-out: Ratio CC50/IC50.
Series [5] is described as follows: Cytotoxicity against African green monkey Vero cells. The series is classed as cell-based. Particulars: chlorocebus sabaeus. An outline of the steps:
(§2)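 Vero cells (ATCC CRL-1586) were grown in advanced DMEM with 2% FBS at 37 °C and 5% CO2 and exposed to compound at 100, 200, 400, 800 or 1600 μM for 3 days. Viability was read by MTT (10 μL of 5 mg/mL stock added). CC50 is the concentration reducing viability by 50% relative to untreated cells, taken as 100%. Triplicate; mean ± SD.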

A short description of series [6]: Cytotoxicity against African green monkey Vero cells assessed as reduction in cell viability after 3 days by MTT assay. Type of series: cell-based. Particulars: chlorocebus sabaeus. Put shortly:
as §2

The subject of series [7] is Human alphaherpesvirus 1. The series can be described thus: Antiviral activity against HSV-1 infected in African green monkey Vero cells assessed as inhibition of virus plaque formation after 72 hrs by Giemsa staining based assay. Conditions: Human alphaherpesvirus 1, Vero. The series is classed as functional, organism-based. An outline of the steps:
as §1

Series [8] has as its system Human alphaherpesvirus 2. The experiment in a line: Antiviral activity against HSV-2 infected in African green monkey Vero cells assessed as inhibition of virus plaque formation after 72 hrs by Giemsa staining based assay. Type of series: functional, organism-based. Conditions: Human alphaherpesvirus 2, Vero. An outline of the steps: as §1

As for `C[C@@H]1CC2=C(C1)[C@@H]([C@@]1(C)C(=O)C[C@H]3[C@@H](C1=O)C3(C)C)[C@H](C)C2=O`, the half-maximal inhibitory concentration (IC50) in the series with Human alphaherpesvirus 1 [1] and in the series with Human alphaherpesvirus 2 [2] was 210 µM each time. Moreover, the selectivity ratio in series [3] and in series [4] was 5.8 in each case. Half-maximal cytotoxicity in series [5] (CC50) was put at 1220 µM.
On to `C/C1=C/[C@]23O[C@H]2[C@H](C)C[C@@H]3C(=O)[C@]2(C)C(=O)CC(C)(C)[C@H]2CC1=O`, for which the 50% cytotoxic concentration (CC50) at 72 h in series [6] was > 1520 µM. For the same molecule, the IC50 in the series with Human alphaherpesvirus 1 [7] and in the series with Human alphaherpesvirus 2 [8] was > 303 µM in each case.
As for `Nc1nc2c(ncn2COCCO)c(=O)[nH]1` [ACYCLOVIR], the IC50 came out at 4.75 µM with Human alphaherpesvirus 1 [7] and 3.11 µM with Human alphaherpesvirus 2 [8].
As to `C[C@@H]1CC2=C(C1)[C@@H]([C@@]1(C)C(=O)C[C@H]3[C@@H](C1=O)C3(C)C)[C@@H](C)C2=O`, the CC50 at 72 h in series [6] amounted to 584 µM. Besides, the IC50 with Human alphaherpesvirus 1 [7] is 180 µM; in the series on Human alphaherpesvirus 2 [8] it was 172 µM. The selectivity ratio in series [3] came out at 3.2; in series [4], 3.4.
